Calls of active or inactive are those of the source. No cut-off for these calls is given here.
How the values were obtained:
[1] = system: Human immunodeficiency virus 1; assay: Antiviral activity against HIV1 NL4-3 infected human MT2 cells assessed as viral infection at 25 uM administered 30 mins before viral challenge by luciferase reporter gene activation assay relative to control; format: functional
How it was run: (§1)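 MT-2 cells at 10^6/mL in RPMI 1640 with 10% heat-inactivated FBS, 37 °C, 5% CO2. Cells were pretreated 30 min, then infected with VSV-pseudotyped pNL4-3.Luc.R−E− virus made in 293T cells (200 ng p24). After 20 h: PBS wash, lysis in Tris-phosphate pH 7.8 buffer, luciferase read. Value is % of untreated infected cells (100%), ±S.D.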

[2] = system: Human immunodeficiency virus 1; assay: Antiviral activity against HIV1 NL4-3 infected human MT2 cells assessed as viral infection at 10 uM administered 30 mins before viral challenge by luciferase reporter gene activation assay relative to control; format: functional; how it was run: as §1
MT2 [3] = assay: Cell cycle arrest in HIV1 NL4-3 infected human MT2 cells assessed as accumulation at G0/G1 phase at 25 uM administered 30 mins before viral challenge measured after 24 hrs by propidium iodide staining and flow cytometry; format: functional
How it was run: (§2)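 MT-2 cells at 10^6/mL were pretreated 30 min, then infected 24 h with VSV-pseudotyped HIV-1 luciferase virus. Phase percentages were taken; apoptosis was scored as the sub-G0/G1 (hypodiploid) fraction.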

MT2 [4] = assay: Induction of apoptosis in HIV1 NL4-3 infected human MT2 cells at 25 uM administered 30 mins before viral challenge measured after 24 hrs by propidium iodide staining and flow cytometry; format: functional; how it was run: as §2
MT2 [5] = assay: Cell cycle arrest in HIV1 NL4-3 infected human MT2 cells assessed as accumulation at G2/M phase at 10 uM administered 30 mins before viral challenge measured after 24 hrs by propidium iodide staining and flow cytometry; format: functional; how it was run: as §2
MT2 [6] = assay: Cell cycle arrest in HIV1 NL4-3 infected human MT2 cells assessed as accumulation at G0/G1 phase at 10 uM administered 30 mins before viral challenge measured after 24 hrs by propidium iodide staining and flow cytometry; format: functional; how it was run: as §2
MT2 [7] = assay: Cell cycle arrest in HIV1 NL4-3 infected human MT2 cells assessed as accumulation at S phase at 25 uM administered 30 mins before viral challenge measured after 24 hrs by propidium iodide staining and flow cytometry; format: functional; how it was run: as §2
MT2 [8] = assay: Cell cycle arrest in HIV1 NL4-3 infected human MT2 cells assessed as accumulation at G2/M phase at 25 uM administered 30 mins before viral challenge measured after 24 hrs by propidium iodide staining and flow cytometry; format: functional; how it was run: as §2
MT2 [9] = assay: Cell cycle arrest in HIV1 NL4-3 infected human MT2 cells assessed as accumulation at S phase at 10 uM administered 30 mins before viral challenge measured after 24 hrs by propidium iodide staining and flow cytometry; format: functional; how it was run: as §2
MT2 [10] = assay: Induction of apoptosis in HIV1 NL4-3 infected human MT2 cells at 10 uM administered 30 mins before viral challenge measured after 24 hrs by propidium iodide staining and flow cytometry; format: functional; how it was run: as §2
MT2 [11] = assay: Induction of apoptosis in HIV1 NL4-3 infected human MT2 cells administered 30 mins before viral challenge measured after 24 hrs by propidium iodide staining and flow cytometry; format: functional, cell-based; how it was run: as §2

CC1(C)CC[C@]2(C(=O)NCCCC(=O)O)CC[C@]3(C)C(=CC[C@@H]4[C@@]5(C)C[C@@H](O)[C@H](O)C(C)(C)[C@@H]5CC[C@]43C)[C@@H]2C1 was tested, and the Activity [1] was 93.8% and the Activity [2] was 126.4%.
For COC(=O)CCCCCNC(=O)[C@]12CCC(C)(C)C[C@H]1C1=CC[C@@H]3[C@@]4(C)C[C@@H](O)[C@H](O)C(C)(C)[C@@H]4CC[C@@]3(C)[C@]1(C)CC2, the Activity [1] was 36.8% and the Activity [2] was 69.6%.
Work on CC(C)[C@H](NC(=O)CCCNC(=O)[C@]12CCC(C)(C)C[C@H]1C1=CC[C@@H]3[C@@]4(C)C[C@@H](O)[C@H](O)C(C)(C)[C@@H]4CC[C@@]3(C)[C@]1(C)CC2)C(=O)O yielded an Activity [1] of 130.2% and an Activity [2] of 66.2%.
With CC1(C)CC[C@]2(C(=O)NCCCCCCCCCCC(=O)NCC(=O)O)CC[C@]3(C)C(=CC[C@@H]4[C@@]5(C)C[C@@H](O)[C@H](O)C(C)(C)[C@@H]5CC[C@]43C)[C@@H]2C1 the Activity [1] was 49.8% and the Activity [2] was 85.6%.
With CC1(C)CC[C@]2(C(=O)NCCCCCCCCCCC(=O)O)CC[C@]3(C)C(=CC[C@@H]4[C@@]5(C)C[C@@H](O)[C@H](O)C(C)(C)[C@@H]5CC[C@]43C)[C@@H]2C1 the Activity (MT2 [3]) was 53.7%, the Activity (MT2 [4]) was 5.2% and the Activity (MT2 [5]) was 15.1%. It also gave an Activity (MT2 [6]) of 62.6%, an Activity (MT2 [7]) of 22.2% and an Activity (MT2 [8]) of 18.9%. It also gave an Activity (MT2 [9]) of 18.8%, an Activity [1] of 21.5% and an Activity (MT2 [10]) of 3.5%. The Activity [2] was 56.7%.
For CC1(C)CC[C@]2(C(=O)NCCCC(=O)NCC(=O)O)CC[C@]3(C)C(=CC[C@@H]4[C@@]5(C)C[C@@H](O)[C@H](O)C(C)(C)[C@@H]5CC[C@]43C)[C@@H]2C1, the Activity [1] was 143.3% and the Activity [2] was 112.3%.
With CC(C)[C@H](NC(=O)CCCCCCCCCCNC(=O)[C@]12CCC(C)(C)C[C@H]1C1=CC[C@@H]3[C@@]4(C)C[C@@H](O)[C@H](O)C(C)(C)[C@@H]4CC[C@@]3(C)[C@]1(C)CC2)C(=O)O the Activity (MT2 [3]) was 59.2%, the Activity (MT2 [4]) was 4.6% and the Activity (MT2 [5]) was 21.6%. It also gave an Activity (MT2 [6]) of 54.6%, an Activity (MT2 [7]) of 20.5% and an Activity (MT2 [8]) of 15.5%. It also gave an Activity (MT2 [9]) of 21.4%, an Activity [1] of 21.2% and an Activity (MT2 [10]) of 2.1%. It also gave an Activity [2] of 44.9%.
COC(=O)[C@@H](NC(=O)[C@]12CCC(C)(C)C[C@H]1C1=CC[C@@H]3[C@@]4(C)C[C@@H](O)[C@H](O)C(C)(C)[C@@H]4CC[C@@]3(C)[C@]1(C)CC2)C(C)C showed an Activity [1] of 11.1% and an Activity [2] of 72%.
Molecule C[C@H](NC(=O)CCCNC(=O)[C@]12CCC(C)(C)C[C@H]1C1=CC[C@@H]3[C@@]4(C)C[C@@H](O)[C@H](O)C(C)(C)[C@@H]4CC[C@@]3(C)[C@]1(C)CC2)C(=O)O has an Activity [1] of 50.1% and an Activity [2] of 83.7%.
For CC1(C)CC[C@]2(C(=O)NCCCCCC(=O)NCC(=O)O)CC[C@]3(C)C(=CC[C@@H]4[C@@]5(C)C[C@@H](O)[C@H](O)C(C)(C)[C@@H]5CC[C@]43C)[C@@H]2C1, the Activity [1] was 122.1% and the Activity [2] was 125.7%.
COC(=O)CNC(=O)[C@]12CCC(C)(C)C[C@H]1C1=CC[C@@H]3[C@@]4(C)C[C@@H](O)[C@H](O)C(C)(C)[C@@H]4CC[C@@]3(C)[C@]1(C)CC2 showed an Activity [1] of 56.3% and an Activity [2] of 75.5%.
COC(=O)CCCNC(=O)[C@]12CCC(C)(C)C[C@H]1C1=CC[C@@H]3[C@@]4(C)C[C@@H](O)[C@H](O)C(C)(C)[C@@H]4CC[C@@]3(C)[C@]1(C)CC2 was tested, and the Activity [1] was 12%, the Activity (MT2 [11]) was “Active” and the Activity [2] was 32.5%.
Molecule CC1(C)CC[C@]2(C(=O)O)CC[C@]3(C)C(=CC[C@@H]4[C@@]5(C)C[C@@H](O)[C@H](O)C(C)(C)[C@@H]5CC[C@]43C)[C@@H]2C1 [MASLINIC ACID] has an Activity (MT2 [3]) of 23.1%, an Activity (MT2 [4]) of 51.8% and an Activity (MT2 [5]) of 18.4%. It also gave an Activity (MT2 [6]) of 47.9%, an Activity (MT2 [7]) of 17.7% and an Activity (MT2 [8]) of 7.5%. The Activity (MT2 [9]) was 20.6%, the Activity [1] was 6.7% and the Activity (MT2 [10]) was 13.5%. For the same molecule, the Activity [2] was 56.3%.
C[C@H](NC(=O)[C@]12CCC(C)(C)C[C@H]1C1=CC[C@@H]3[C@@]4(C)C[C@@H](O)[C@H](O)C(C)(C)[C@@H]4CC[C@@]3(C)[C@]1(C)CC2)C(=O)O gave an Activity [1] of 60.9% and an Activity [2] of 124.2%.
C[C@H](NC(=O)[C@]12CCC(C)(C)C[C@H]1C1=CC[C@@H]3[C@@]4(C)C[C@@H](O)[C@H](O)C(C)(C)[C@@H]4CC[C@@]3(C)[C@]1(C)CC2)C(=O)NCC(=O)O was tested, and the Activity [1] was 184.8% and the Activity [2] was 134.5%.
CC1(C)CC[C@]2(C(=O)NCC(=O)O)CC[C@]3(C)C(=CC[C@@H]4[C@@]5(C)C[C@@H](O)[C@H](O)C(C)(C)[C@@H]5CC[C@]43C)[C@@H]2C1 was tested, and the Activity [1] was 130.7% and the Activity [2] was 162.1%.
Molecule C[C@H](NC(=O)CCCCCNC(=O)[C@]12CCC(C)(C)C[C@H]1C1=CC[C@@H]3[C@@]4(C)C[C@@H](O)[C@H](O)C(C)(C)[C@@H]4CC[C@@]3(C)[C@]1(C)CC2)C(=O)O has an Activity [1] of 70.2% and an Activity [2] of 107%.
In the case of C[C@H](NC(=O)CCCCCNC(=O)[C@]12CCC(C)(C)C[C@H]1C1=CC[C@@H]3[C@@]4(C)C[C@@H](O)[C@H](O)C(C)(C)[C@@H]4CC[C@@]3(C)[C@]1(C)CC2)C(=O)NCC(=O)O, the Activity [1] is reported as 89.6% and the Activity [2] is reported as 170.2%.
C[C@H](NC(=O)CCCCCCCCCCNC(=O)[C@]12CCC(C)(C)C[C@H]1C1=CC[C@@H]3[C@@]4(C)C[C@@H](O)[C@H](O)C(C)(C)[C@@H]4CC[C@@]3(C)[C@]1(C)CC2)C(=O)O was tested, and the Activity [1] was 27.6% and the Activity [2] was 71.7%.
In the case of COC(=O)CCCCCCCCCCNC(=O)[C@]12CCC(C)(C)C[C@H]1C1=CC[C@@H]3[C@@]4(C)C[C@@H](O)[C@H](O)C(C)(C)[C@@H]4CC[C@@]3(C)[C@]1(C)CC2, the Activity [1] is reported as 35.6% and the Activity [2] is reported as 66.9%.
Molecule CC(C)[C@H](NC(=O)CCCCCNC(=O)[C@]12CCC(C)(C)C[C@H]1C1=CC[C@@H]3[C@@]4(C)C[C@@H](O)[C@H](O)C(C)(C)[C@@H]4CC[C@@]3(C)[C@]1(C)CC2)C(=O)O has an Activity [1] of 96.5% and an Activity [2] of 83.8%.
Work on CC(C)[C@H](NC(=O)[C@]12CCC(C)(C)C[C@H]1C1=CC[C@@H]3[C@@]4(C)C[C@@H](O)[C@H](O)C(C)(C)[C@@H]4CC[C@@]3(C)[C@]1(C)CC2)C(=O)O yielded an Activity [1] of 121.2% and an Activity [2] of 102.8%.
Molecule COC(=O)[C@H](C)NC(=O)[C@]12CCC(C)(C)C[C@H]1C1=CC[C@@H]3[C@@]4(C)C[C@@H](O)[C@H](O)C(C)(C)[C@@H]4CC[C@@]3(C)[C@]1(C)CC2 has an Activity [1] of 8.9% and an Activity [2] of 63.6%.
With CC1(C)CC[C@]2(C(=O)NCCCCCC(=O)O)CC[C@]3(C)C(=CC[C@@H]4[C@@]5(C)C[C@@H](O)[C@H](O)C(C)(C)[C@@H]5CC[C@]43C)[C@@H]2C1 the Activity [1] was 79.3% and the Activity [2] was 146.4%.
